Assays:
[1] = molecular target: T1, A disintegrin and metalloproteinase with thrombospondin motifs 5 (Homo sapiens) (UniProt Q9UNA0); assay: Inhibition of ADAMTS5 at 20 uM by FRET assay
T1 sequence (whole entry): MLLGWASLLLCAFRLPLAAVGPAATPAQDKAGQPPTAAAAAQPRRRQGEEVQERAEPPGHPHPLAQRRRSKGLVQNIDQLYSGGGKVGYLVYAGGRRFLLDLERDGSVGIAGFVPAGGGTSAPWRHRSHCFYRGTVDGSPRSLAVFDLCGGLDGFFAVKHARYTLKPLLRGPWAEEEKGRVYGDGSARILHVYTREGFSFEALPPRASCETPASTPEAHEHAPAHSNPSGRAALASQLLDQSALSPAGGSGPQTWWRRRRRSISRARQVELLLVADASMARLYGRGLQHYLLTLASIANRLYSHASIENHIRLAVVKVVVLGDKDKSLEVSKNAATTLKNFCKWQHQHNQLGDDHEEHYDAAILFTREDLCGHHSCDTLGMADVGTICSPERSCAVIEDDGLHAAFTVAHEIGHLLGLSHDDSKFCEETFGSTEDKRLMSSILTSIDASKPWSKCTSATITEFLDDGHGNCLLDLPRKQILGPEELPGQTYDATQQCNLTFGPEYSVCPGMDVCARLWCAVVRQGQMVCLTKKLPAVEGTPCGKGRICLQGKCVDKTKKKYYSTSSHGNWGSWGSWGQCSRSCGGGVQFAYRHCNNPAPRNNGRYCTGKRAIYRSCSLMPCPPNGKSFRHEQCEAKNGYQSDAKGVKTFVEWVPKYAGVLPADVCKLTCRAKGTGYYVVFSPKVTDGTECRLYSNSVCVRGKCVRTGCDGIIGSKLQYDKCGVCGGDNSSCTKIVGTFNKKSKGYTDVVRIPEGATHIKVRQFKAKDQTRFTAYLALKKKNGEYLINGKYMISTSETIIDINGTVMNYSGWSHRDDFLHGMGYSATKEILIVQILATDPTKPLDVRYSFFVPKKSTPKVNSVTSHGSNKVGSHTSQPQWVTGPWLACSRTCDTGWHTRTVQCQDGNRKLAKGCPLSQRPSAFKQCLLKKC
Outline: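 Percent inhibition of aggrecanase-2 (ADAMTS-5) measured at a single 20 µM compound level. Reported values are means of two experiments, with standard deviations of ±10%.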

[2] = molecular target: T2, A disintegrin and metalloproteinase with thrombospondin motifs 5 (Homo sapiens, UniProt Q9UNA0); assay: Inhibition of ADAMTS5 by FRET assay
T2 sequence (Q9UNA0 whole entry): T1 sequence (whole entry)
Outline: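 Aggrecanase-2 (ADAMTS-5) inhibition reported as IC50 in µM. Values are means of two independent experiments, with standard deviations of ±10%.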

[3] = molecular target: T3, A disintegrin and metalloproteinase with thrombospondin motifs 4 (Homo sapiens, UniProt O75173); assay: Inhibition of ADAMTS4 by FRET assay
T3 sequence (O75173 whole entry): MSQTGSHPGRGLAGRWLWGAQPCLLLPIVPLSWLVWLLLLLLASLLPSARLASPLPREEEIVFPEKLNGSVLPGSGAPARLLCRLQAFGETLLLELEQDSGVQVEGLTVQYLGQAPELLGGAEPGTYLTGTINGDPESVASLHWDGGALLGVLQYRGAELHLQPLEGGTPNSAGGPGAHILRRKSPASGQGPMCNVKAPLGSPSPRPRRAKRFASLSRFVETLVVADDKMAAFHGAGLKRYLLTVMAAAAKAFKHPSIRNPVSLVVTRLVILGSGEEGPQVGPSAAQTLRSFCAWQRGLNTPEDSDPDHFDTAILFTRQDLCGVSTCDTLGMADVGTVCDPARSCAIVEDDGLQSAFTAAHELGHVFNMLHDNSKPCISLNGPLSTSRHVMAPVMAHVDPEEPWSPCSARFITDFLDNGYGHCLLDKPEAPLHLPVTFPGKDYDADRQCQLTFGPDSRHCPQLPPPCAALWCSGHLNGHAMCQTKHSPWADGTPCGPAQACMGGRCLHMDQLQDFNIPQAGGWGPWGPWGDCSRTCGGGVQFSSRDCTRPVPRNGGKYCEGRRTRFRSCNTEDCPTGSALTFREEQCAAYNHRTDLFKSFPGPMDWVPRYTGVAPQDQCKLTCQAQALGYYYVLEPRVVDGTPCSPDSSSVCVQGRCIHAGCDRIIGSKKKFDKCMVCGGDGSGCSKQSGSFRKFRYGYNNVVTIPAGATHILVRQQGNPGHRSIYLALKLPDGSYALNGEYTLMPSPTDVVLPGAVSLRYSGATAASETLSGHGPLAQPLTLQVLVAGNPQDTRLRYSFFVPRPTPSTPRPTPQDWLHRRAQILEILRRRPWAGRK

| Compound | inhibition [1] [%] | IC50 [2] [µM] | also measured |
| --- | --- | --- | --- |
| Cn1nc(C(F)(F)F)c(/C=C2\SC(=S)NC2=O)c1Sc1ccc(Cl)cc1 | 47 | – | – |
| O=C1NC(=S)S/C1=C\c1c(C(F)(F)F)nn(-c2ccccc2)c1OCCc1ccc(Cl)cc1 | – | 4.2 | – |
| Cn1nc(-c2ccccc2)c(/C=C2\SC(=S)NC2=O)c1SCc1ccco1 | – | 14.1 | – |
| O=C1NC(=S)S/C1=C\c1c(C(F)(F)F)nn(-c2ccccc2)c1SCc1ccc(Cl)cc1 | – | 2.5 | – |
| Cn1nc(C(F)(F)F)c(/C=C2\SC(=S)NC2=O)c1N1CCN(c2ccc(Cl)cc2)CC1 | – | 9 | – |
| Cn1nc(C(F)(F)F)c(/C=C2\SC(=S)NC2=O)c1Sc1ccccc1 | 28 | – | – |
| COc1ccc(CCOc2c(/C=C3\SC(=S)NC3=O)c(C(F)(F)F)nn2-c2ccccc2)cc1 | 31 | – | – |
| Cn1nc(C(F)(F)F)c(/C=C2\SC(=S)NC2=O)c1SCc1cccs1 | 40 | – | – |
| Cn1nc(C(F)(F)F)c(/C=C2\SC(=S)NC2=O)c1SCc1ccccc1Cl | – | 23.2 | – |
| O=C1NC(=S)S/C1=C\c1c(C(F)(F)F)nn(-c2ccccc2)c1SCc1ccccc1 | – | 16.9 | – |
| O=C1NC(=S)S/C1=C\c1c(C(F)(F)F)nn(-c2ccccc2)c1N1CCN(c2ccc(Cl)cc2)CC1 | – | 2.1 | – |
| O=C1NC(=S)S/C1=C\c1c(C(F)(F)F)nn(-c2ccccc2)c1SCc1ccco1 | 42 | – | – |
| CN1CCN(c2c(/C=C3\SC(=S)NC3=O)c(-c3ccccc3)nn2-c2ccccc2)CC1 | – | 4.6 | – |
| O=C1NC(=S)S/C1=C\c1c(C(F)(F)F)nn(C2CCCCC2)c1N1CCN(c2ncccn2)CC1 | – | 11.7 | – |
| CN1CCN(c2c(/C=C3\SC(=S)NC3=O)c(C(F)(F)F)nn2-c2ccccc2)CC1 | 45 | – | – |
| O=C1NC(=S)S/C1=C\c1c(-c2ccccc2)nn(C2CCCCC2)c1N1CCN(c2ncccn2)CC1 | – | 8 | – |
| Cn1nc(C(F)(F)F)c(/C=C2\SC(=S)NC2=O)c1SCc1ccc(C(C)(C)C)cc1 | – | 2.2 | IC50 [3]: 7.5 µM |
| COc1ccc(CSc2c(/C=C3\SC(=S)NC3=O)c(C(F)(F)F)nn2C)cc1 | 53 | – | – |
| O=C1NC(=S)S/C1=C\c1c(C(F)(F)F)nn(C2CCCCC2)c1SCc1ccc(Cl)cc1 | – | 4.2 | – |
| O=C1NC(=S)S/C1=C\c1c(-c2ccccc2)nn(-c2ccccc2)c1SCc1cccs1 | – | 3.7 | – |
| O=C1NC(=S)S/C1=C\c1c(C(F)(F)F)nn(-c2ccccc2)c1OCCc1ccc(F)cc1 | – | 7.1 | – |
| CN1CCN(c2c(CC3SC(=S)NC3=O)c(C(F)(F)F)nn2-c2ccccc2)CC1 (stereo unspecified) | < 40 | – | – |
| O=C1NC(=S)SC1Cc1c(C(F)(F)F)nn(-c2ccccc2)c1SCc1ccc(Cl)cc1 (stereo unspecified) | – | 5.8 | – |
| Cn1nc(C(F)(F)F)c(/C=C2\SC(=S)NC2=O)c1SCc1ccccc1 | 44 | – | – |
| O=C1NC(=S)S/C1=C\c1c(-c2ccccc2)nn(-c2ccccc2)c1SCc1ccco1 | – | 6.7 | – |
| O=C1NC(=S)SC1Cc1c(C(F)(F)F)nn(-c2ccccc2)c1SCc1ccco1 (stereo unspecified) | 42 | – | – |
| Cn1nc(C(F)(F)F)c(/C=C2\SC(=S)NC2=O)c1SCc1ccc(Cl)cc1 | – | 1.1 | – |
| Cc1ccc(Sc2c(/C=C3\SC(=S)NC3=O)c(-c3ccccc3)nn2C)cc1 | – | 8.3 | – |
| O=C1NC(=S)S/C1=C\c1c(C(F)(F)F)nn(-c2ccccc2)c1OCCc1cccs1 | – | 9.1 | – |
| O=C1NC(=S)S/C1=C\c1c(-c2ccccc2)nn(C2CCCCC2)c1SCc1ccco1 | – | 4.6 | – |
